Laboratory results published in ChEMBL document CHEMBL1125582, “4-hydroxythiazole inhibitors of 5-lipoxygenase” (J Med Chem, 1991).
Values belong to the compound of their own block, whether it stands above or below them.

Columns and labels:
[1] = molecular target: T1, Polyunsaturated fatty acid 5-lipoxygenase (Homo sapiens, UniProt P09917); assay: The compound was tested for the inhibition of 5-lipoxygenase (5-lo) in human whole blood (HWBL); assay type: tissue-based
T1 sequence (P09917 whole entry): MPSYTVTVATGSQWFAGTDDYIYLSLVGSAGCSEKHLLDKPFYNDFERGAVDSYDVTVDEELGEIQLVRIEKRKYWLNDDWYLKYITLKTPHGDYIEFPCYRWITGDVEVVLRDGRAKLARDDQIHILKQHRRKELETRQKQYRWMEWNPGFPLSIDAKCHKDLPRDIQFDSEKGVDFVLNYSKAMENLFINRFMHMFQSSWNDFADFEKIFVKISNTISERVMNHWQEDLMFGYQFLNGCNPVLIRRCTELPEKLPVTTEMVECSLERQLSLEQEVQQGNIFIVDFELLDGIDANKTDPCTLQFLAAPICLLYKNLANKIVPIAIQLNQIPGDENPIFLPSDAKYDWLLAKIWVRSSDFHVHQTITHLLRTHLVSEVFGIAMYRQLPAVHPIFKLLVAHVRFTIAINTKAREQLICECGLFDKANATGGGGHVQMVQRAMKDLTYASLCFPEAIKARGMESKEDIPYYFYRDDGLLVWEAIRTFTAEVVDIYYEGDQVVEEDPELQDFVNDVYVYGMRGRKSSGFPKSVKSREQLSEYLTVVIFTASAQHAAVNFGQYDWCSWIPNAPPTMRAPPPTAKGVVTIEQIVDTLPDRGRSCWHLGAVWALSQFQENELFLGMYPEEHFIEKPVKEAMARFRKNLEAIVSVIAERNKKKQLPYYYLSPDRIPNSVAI
Procedure, shortened: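 Heparinized (20 units/mL) human blood preincubated 15 min at 37 °C with compound or vehicle. Challenged with A23187 in DMSO (final 50 μM) for 30 min, then chilled and centrifuged. Plasma extracted with 4 volumes methanol for at least 2 h at 3 °C. LTB₄ measured by RIA or EIA.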

[2] = molecular target: T2, Polyunsaturated fatty acid 5-lipoxygenase (Rattus norvegicus, UniProt P12527); assay: In vitro inhibition of 5-lipoxygenase (5-lo) from the 20000 g supernatant of RBI-1 cells; assay type: cell-based
T2 sequence (P12527 whole entry): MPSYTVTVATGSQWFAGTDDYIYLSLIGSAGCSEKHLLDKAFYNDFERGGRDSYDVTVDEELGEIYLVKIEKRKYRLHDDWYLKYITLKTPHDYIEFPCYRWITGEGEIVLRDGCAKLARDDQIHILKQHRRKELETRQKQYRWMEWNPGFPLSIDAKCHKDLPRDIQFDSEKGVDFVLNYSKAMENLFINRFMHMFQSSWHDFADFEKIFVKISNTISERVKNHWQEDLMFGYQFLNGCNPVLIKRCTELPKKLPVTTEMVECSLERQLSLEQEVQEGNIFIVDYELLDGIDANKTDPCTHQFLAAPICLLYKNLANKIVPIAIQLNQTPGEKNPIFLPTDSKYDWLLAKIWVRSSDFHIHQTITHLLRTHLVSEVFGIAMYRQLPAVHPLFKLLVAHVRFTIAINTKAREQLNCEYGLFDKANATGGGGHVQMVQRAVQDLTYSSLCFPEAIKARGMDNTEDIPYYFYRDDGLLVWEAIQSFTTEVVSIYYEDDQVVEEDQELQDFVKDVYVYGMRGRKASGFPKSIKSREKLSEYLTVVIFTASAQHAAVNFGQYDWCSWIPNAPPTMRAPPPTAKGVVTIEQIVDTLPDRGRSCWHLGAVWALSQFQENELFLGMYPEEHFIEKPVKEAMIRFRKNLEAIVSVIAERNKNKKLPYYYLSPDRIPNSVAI

[3] = molecular target: T2, Polyunsaturated fatty acid 5-lipoxygenase; assay: The compound was tested for the inhibition of 5-lipoxygenase (5-lo) in homogenized rat basophilic leukemia (RBL-1) cells; assay type: cell-based
Procedure, shortened: (§1)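 20000g supernatant of homogenized RBL-1 cells (7.5 × 10⁶ cell equiv/mL) preincubated 20 min at 37 °C with inhibitor or 2% Me₂SO vehicle in pH 6.8 BES/PIPES buffer with EDTA, NaCl, 0.7 mM CaCl₂. Reaction started with 66 μM [¹⁴C]arachidonic acid. [¹⁴C]-5-HETE counted by scintillation, corrected for [³H]-5-HETE recovery.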

[4] = molecular target: T3, Polyunsaturated fatty acid 5-lipoxygenase (Rattus norvegicus) (UniProt P12527); assay: The compound was tested for the in vitro inhibition of 5-lipoxygenase (5-lo) from the 20000 g supernatant of RBI-1 cells at a concentration of 32 uM; assay type: cell-based
T3 sequence (whole entry): T2 sequence (P12527 whole entry)
Procedure, shortened: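 RBL-1 cell homogenate, 20000g supernatant (7.5 × 10⁶ cell equiv/mL), preincubated 20 min at 37 °C with inhibitor or 2% Me₂SO vehicle in pH 6.8 BES/PIPES/EDTA/NaCl/CaCl₂ buffer; reaction started with 66 μM [¹⁴C]arachidonic acid. [¹⁴C]-5-HETE counted by scintillation, corrected by [³H]-5-HETE recovery; percent reduction vs control, single 32 μM concentration.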

[5] = molecular target: T2, Polyunsaturated fatty acid 5-lipoxygenase; assay: The compound was tested for the in vitro inhibition of 5-lipoxygenase from the 20000 g supernatant of RBI-1 cells; assay type: cell-based; procedure, shortened: as §1

IC50 [1]: 2200 nM | IC50 [2]: 3300 nM | IC50 [3]: 1400 nM
SMILES: CCCOC(=O)Oc1nc(-c2ccccc2)sc1CCC

SMILES: COP(=O)(OC)Oc1nc(-c2ccccc2)sc1-c1ccccc1
inhibition [4]: 14%

IC50 [5]: 4400 nM
SMILES: CN(O)C(=O)Cc1sc(-c2ccccc2)nc1O
